Read-outs that look alike come from different tables or passages of the source.
Tests used:
[1] = target: preformed Aβ40 aggregates (Homo sapiens, UniProt P05067); assay type: biochemical; settings: metal-free and metal-treated conditions
metal-free Aβ40 monomer [2] = target: T1, metal-free Aβ40 monomer (Homo sapiens, UniProt P05067); test: 2D SOFAST-HMQC NMR with metal-free monomeric Aβ40; assay type: binding; settings: [Aβ40] 80 μM; compound 800 μM (10 equiv); pH 7.4; 10 °C
Outline: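 Uniformly ¹⁵N-labeled monomeric Aβ40 (80 μM) with test compound at 0 or 800 μM in 20 mM phosphate buffer, pH 7.4, 50 mM NaCl, 7 % (v/v) D₂O, at 10 °C. 2D ¹H–¹⁵N SOFAST-HMQC spectra were recorded at 900 MHz with a cryogenic probe. Per-residue chemical shift perturbations were plotted against the average CSP with standard deviation; unresolved residues were excluded.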

[3] = TEAC assay in M17 cell lysates; assay type: biochemical; settings: relative to Trolox
Outline: (§1)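 Radical scavenging was measured by the test compound's quenching of pre-formed ABTS cation radicals (ABTS•⁺). The read-out was absorbance on a microplate reader, and capacity was expressed as Trolox equivalents.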

TEAC assay in EtOH = assay type: biochemical; settings: relative to Trolox
Outline: as §1

[4] = target: preformed Aβ42 aggregates (Homo sapiens, UniProt P05067); assay type: biochemical; settings: metal-free and metal-treated conditions
[5] = tested on: SK-N-BE(2)-M17 (M17) cells; test: Viability of cells treated with metal-free Aβ or metal–Aβ followed by compound; assay type: cell-based, human; settings: [Aβ] 10 μM, [CuCl2 or ZnCl2] 10 μM, [L2-b2] 20 μM, MTT
Outline: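 SK-N-BE(2)-M17 neuroblastoma cells were first exposed to metal-free Aβ40 or Aβ42, or to Aβ premixed with CuCl2 or ZnCl2. Test compound was added afterwards. Viability was measured by MTT absorbance on a microplate reader and expressed as % of cells given DMSO only (0–1 %, v/v).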

Aβ40 = Aβ40 (Homo sapiens, UniProt P05067); assay type: biochemical; settings: inhibition experiment; vs compound-free and L2-b1-treated conditions
Cu^II–Aβ40 = Cu^II–Aβ40 (Homo sapiens, UniProt P05067); test: nESI-MS and MS/MS of Aβ40 incubated with Cu^II and compound; assay type: biochemical; settings: [Aβ40] 20 μM; [CuCl2] 20 μM; [L2-b2] 120 μM; pH 7.5; 37 °C; 30 min
metal-free Aβ40 [6] = target: T2, metal-free Aβ40 (Homo sapiens, UniProt P05067); test: ESI-MS of metal-free Aβ40 incubated with compound; assay type: binding; settings: [Aβ40] 10 μM; [L2-b2] 50 μM; pH 7.5; 37 °C; 6 h
Aβ42 = Aβ42 (Homo sapiens, UniProt P05067); assay type: biochemical; settings: inhibition experiment; vs compound-free and L2-b1-treated conditions
Outline: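 Aβ42 (25 μM) was incubated with test compound (50 μM), either metal-free or with CuCl2 or ZnCl2 (25 μM). Cu samples were at pH 6.6; metal-free and Zn samples at pH 7.4. Incubation was at 37 °C with constant agitation. Size distribution was read by gel/Western blot with anti-Aβ antibody 6E10, and morphology by TEM of the same samples.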

metal-free Aβ40 monomer [7] = target: T1, metal-free Aβ40 monomer; settings: ref 4e; cited from earlier work
[8] = tested on: metal-free Aβ and metal–Aβ; settings: ref 4b,f; cited from earlier work
metal-free Aβ40 [9] = target: T2, metal-free Aβ40; settings: ref 4b,f; cited from earlier work

T1 sequence (P05067 672-711 limits assumed): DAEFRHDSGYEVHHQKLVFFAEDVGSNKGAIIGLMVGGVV
Sequence of preformed Aβ40 aggregates (P05067 672-711 limits assumed): as above
T2 sequence (P05067 672-711 limits assumed): as above
Sequence of Cu^II–Aβ40 (P05067 672-711 limits assumed): as above
Sequence of Aβ40 (P05067 672-711 limits assumed): as above
Sequence of preformed Aβ42 aggregates (P05067 672-713 limits assumed): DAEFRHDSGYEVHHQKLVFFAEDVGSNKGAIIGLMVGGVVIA
Sequence of Aβ42 (P05067 672-713 limits assumed): as above

Compound: c1ccc(CNCc2ccccn2)nc1 [DPA1, bis(pyridin-2-ylmethyl)amine, reference compound]
- Disaggregation of preformed Aβ40 aggregates (gel/Western blot) [1]: could not detectably disaggregate preformed Aβ40 aggregates

Compound: CN(C)c1ccc(CNCc2ccc(N(C)C)cn2)nc1 [DPA2, 6-((((5-(dimethylamino)pyridin-2-yl)methyl)amino)methyl)-N,N-dimethylpyridin-3-amine]
- Disaggregation of preformed Aβ40 aggregates (gel/Western blot) [1]: could not detectably disaggregate preformed Aβ40 aggregates

Compound: CN(C)c1ccc(CNc2ccccc2)nc1 [L2-b1, N,N-dimethyl-6-((phenylamino)methyl)pyridin-3-amine]
- Interaction with metal-free Aβ40 monomer (CSP) (metal-free Aβ40 monomer [2]): weak interactions with metal-free Aβ
- TEAC value [3]: 0.7 ± 0.1
- TEAC value (TEAC assay in EtOH): 0.8 ± 0.1
- Disaggregation of preformed Aβ40 aggregates (gel/Western blot) [1]: could not detectably disaggregate preformed Aβ40 aggregates

Compound: CN(C)c1ccc(NCc2ccc(N(C)C)cn2)cc1 [L2-b2, N^1-((5-(dimethylamino)pyridin-2-yl)methyl)-N^4,N^4-dimethylbenzene-1,4-diamine]
- Interaction with metal-free Aβ40 monomer (CSP) (metal-free Aβ40 monomer [2]): weak interactions with metal-free Aβ
- Disaggregation of preformed Aβ42 aggregates (gel/Western blot) [4]: dismantle preformed metal-free and metal-treated Aβ42 aggregates
- Effect on toxicity triggered by metal-free Aβ and metal–Aβ in living cells [5]: possibly alleviate toxicity triggered by metal-free Aβ and metal–Aβ in living cells
- TEAC value [3]: 1.1 ± 0.1
- Morphology of resultant Aβ40 aggregates (TEM) (Aβ40): more amorphous aggregates and/or smaller fibrils
- Mass loss of Aβ40 compared to apo Aβ40 (degraded Aβ) (Cu^II–Aβ40): 89.1 (± 0.1) Da
- TEAC value (TEAC assay in EtOH): 1.9 ± 0.1
- Interaction with metal-free Aβ (ESI-MS) (metal-free Aβ40 [6]): forming a covalent adduct of Aβ–cationic imine
- Disaggregation of preformed Aβ40 aggregates (gel/Western blot) [1]: displayed various-sized peptide aggregates to different degrees
- Morphology of resultant Aβ42 aggregates (TEM) (Aβ42): more amorphous aggregates and/or smaller fibrils

Compound: CN(C)c1ccc(NCc2ccccn2)cc1 [L2-b, N^1,N^1-dimethyl-N^4-(pyridin-2-ylmethyl)benzene-1,4-diamine]
- Interaction with metal-free Aβ40 monomer (CSP) (metal-free Aβ40 monomer [7]): weak interactions with metal-free Aβ
- Reactivity toward metal-free Aβ and metal–Aβ aggregation pathways [8]: reactivity only for metal–Aβ species
- Interaction with metal-free Aβ (metal-free Aβ40 [9]): unable to interact with metal-free Aβ

Compound: NCc1ccccn1 [PMA1, pyridin-2-yl-methanamine, reference compound]
- Disaggregation of preformed Aβ40 aggregates (gel/Western blot) [1]: could not detectably disaggregate preformed Aβ40 aggregates

Compound: CN(C)c1ccc(CN)nc1 [PMA2, 6-(aminomethyl)-N,N-dimethylpyridin-3-amine, reference compound]
- Disaggregation of preformed Aβ40 aggregates (gel/Western blot) [1]: could not detectably disaggregate preformed Aβ40 aggregates
